The values that follow come from PubChem BioAssay AID651647 (Sanford-Burnham Center for Chemical Genomics, 2012).

Out of some 360,000 compounds screened, about 220 (0.061%) were called active.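 Rule for the calls: active = GFP/RFP ratio change of at least 30% with cell ATP level not reduced by more than half and red fluorescence within 50% of control; inactive = the rest, inconclusive results apart.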 Many of the other results were omitted from the sample, so actives are more common in it than they were.

This assay concerns the target Matrix metalloproteinase-14 (Homo sapiens) (UniProt P50281). Nature of the assay: MT1-MMP activation inhibitors, cellular reporter – HT1080 RFP-PRO-GFP cells, GFP/RFP fluorescence, primary screen (AID 651647). Conditions: overnight, at 20 µM, active compounds read high, percent of plate control window, DMSO zero. A digest of the protocol: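 Assay system: HT1080 cells carrying an RFP-PRO-GFP reporter | Dosing: Single dose of 20 µM compound, 1% DMSO final | Incubation: Cells overnight before dosing, compound overnight, 37 °C, 5% CO2 | Evaluation: GFP/RFP fluorescence ratio | Control set: DMSO and RFP-L50D-GFP cell wells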
As for `S=C1Nc2cc(Cl)ccc2Sc2ccccc21`, the GFP/RFP ratio change is 1.33% (inactive).
With `O=c1[nH]nc(SCCS(=O)(=O)c2ccc(F)cc2)n1-c1ccccc1C(F)(F)F`, the GFP/RFP ratio change is 1.01% (inactive).
Under `CS(=O)(=O)c1ccc2nnn(OCC(=O)Nc3cccc(C#N)c3)c2c1` stands 0.844% (inactive); under `CCN(c1ccccc1)S(=O)(=O)c1ccc2[nH]c(=O)[nH]c2c1`, -1.12% (inactive); under `CC1(c2ccccc2Cl)NC(=O)N(CC(=O)NC(=O)NCc2ccco2)C1=O` (configuration not stated), -1.98% (inactive).
Under `CC12CCC(C(=O)N(NC(=O)c3ccccc3O)C1=O)C2(C)C` (configuration not stated) stands 2.09% (inactive).
In the case of `COc1ccc(/C=C2\CCCC3C2=NN(C(=O)c2scnc2C)C3c2ccc(OC)cc2)cc1` (configuration not stated) it was -11.9% (inactive); in that of `CC1(C)CC(O)C(CCC(O)c2ccccc2)C(C)(C)N1` (configuration not stated), -4.83% (inactive); in that of `COc1ccc2oc(C(=O)N(CC(C)C)C3CCS(=O)(=O)C3)c(C)c2c1` (configuration not stated), 1.26% (inactive).
With `O=S(=O)(/C=C/c1ccccc1)NCCc1ccccn1`, the GFP/RFP ratio change is 2.57% (inactive).
In the case of `CCOC(=O)c1c(NC(=O)CCCN2CCOCC2)sc2c1CC(C)(C)OC2` it was -2.69% (inactive); in that of `COc1ccc2c(c1OC)C(=O)N(c1ncn[nH]1)C2`, 5.29% (inactive).
Under `CC1CCCCC12NC(=O)N(CC(=O)OCc1c(F)cccc1Cl)C2=O` (configuration not stated) stands -0.886% (inactive); under `CSc1cccc(NC(=O)C2CCCN2S(=O)(=O)c2ccc3c(c2)CCC(=O)N3)c1` (configuration not stated), -0.538% (inactive).
Turning to `CCCOC1CCCN(C(=O)c2cc(COc3cncc(Cl)c3)on2)C1` (configuration not stated), the GFP/RFP ratio change is 0.805% (inactive).
Under `Cc1cccc(C)c1NC(=O)C(Cl)C(=O)c1ccccc1` (configuration not stated) stands -3.13% (inactive).
Under `C[C@@H](CN1CCC[C@H]1CN1C(N)=NC[C@@H]1Cc1ccccc1)N1C[C@@H](Cc2ccccc2)N(CCCC2CCCC2)C1=N` stands 1.74% (inactive); under `CCn1cc(CCC(=O)NCc2ccc(F)cc2)c2ccccc21`, 1.53% (inactive); under `COc1ccc(-c2noc(C(C)NS(=O)(=O)c3ccc(NC(C)=O)cc3)n2)cc1` (configuration not stated), -4.06% (inactive).
In the case of `O=P(O)(CP(=O)(c1ccccc1)c1ccccc1)c1ccccc1`, the GFP/RFP ratio change is 35.4% (active).
Turning to `CC(Sc1nc2cc(Cl)ccc2s1)C(=O)Nc1ccc2c(c1)OCO2` (configuration not stated), the GFP/RFP ratio change was 3.37% (inactive).
Under `Cc1cn(C2CC(O)C(CO)O2)c(=O)n(CCCc2ccccc2)c1=O` (configuration not stated) stands 5.06% (inactive); under `CN(CC(=O)NC(=O)Nc1ccccc1F)Cc1ccccc1`, 1.45% (inactive).
Under `Cc1nn(C)c(Oc2ccccc2)c1CCNS(=O)(=O)c1ccc(F)cc1` stands 0.853% (inactive); under `O=C(Cn1c(-c2cscn2)nc2ccccc21)Nc1ccc(Cl)cc1`, 0.072% (inactive); under `O=[N+]([O-])c1cc(S(=O)(=O)N2CCCC2)ccc1NN=C1CCCC1`, 0.0654% (inactive).
Take `CCC1(C)N(O)C(C)(C)C(c2ccc(OC)cc2)=[N+]1[O-]` (configuration not stated): the GFP/RFP ratio change was 5.6% (inactive).
Under `COC(=O)C1C(=O)CC(C)(O)C(C(=O)OC)C1c1ccc2c(c1)OCO2` (configuration not stated) stands 19% (inactive); under `CC(C)COC(=O)C1C2C=CC3(CN(C(C)c4ccc(Br)cc4)C(=O)C13)O2` (configuration not stated), 3.45% (inactive).
Under `CCc1ccc(NC(=O)N[C@H](C(=O)O)C(C)CC)cc1` (some centres not stated) stands 2.36% (inactive).
In the case of `CC(=O)c1c(O)cc2n(c1=O)-c1ccc(Cl)cc1C2(C)C` it was -5.09% (inactive).
As for `CCc1cccc2c(C=C(C#N)C#N)cn(CC(=O)N3CCCCC3)c12`, the GFP/RFP ratio change is 0.243% (inactive).
Under `CCOc1ccc(NC(=O)[C@H](C)NC(=O)C2CC(=O)N(c3ccc(OC)cc3)C2)cc1` (some centres not stated) stands 0.231% (inactive).
Under `CCC(=O)N1CCCC1(C)C(=O)Nc1ccc2c(c1)CCN2C(C)=O` (configuration not stated) stands -0.545% (inactive); under `CC(C)(C)Cc1c(C2CCCCC2)nc2ccc(Br)cn12`, -6.01% (inactive).
In the case of `COC(=O)NNC(=O)C1CCC(C)CC1` (configuration not stated) it was 0.231% (inactive); in that of `CNC(=S)N1CCC(NC(=O)C(Cc2ccc(F)cc2)NC(C)=O)CC1` (configuration not stated), -0.719% (inactive).
For the molecule `CN=C1C=C/C(=N/N=c2\ccn(O)cc2C)C=C1C`, the GFP/RFP ratio change is 61% (active).
Under `COC1=C/C(=C/c2c(N)n3nc(CC(=O)N4CCOCC4)sc3nc2=O)C=CC1=O` stands -33.2% (inactive).
Turning to `COc1ccc(-c2cc(NC(C)=O)c3ncc(-c4cc(OC)c(OC)c(OC)c4)n3c2)cn1`, the GFP/RFP ratio change was -4.94% (inactive).
Take `Nc1nc(SCc2cccc(Br)c2)n[nH]1`: the GFP/RFP ratio change is 6.02% (inactive).
Under `O=[N+]([O-])c1ccc(N2CCNCC2)cc1NCc1cccnc1` stands -8.92% (inactive); under `O=P(O)(CP(=O)(c1ccccc1)c1ccccc1)c1ccccc1O`, 2.61% (inactive); under `Cc1ccc(-c2nc(CSCC(=O)NC3CCN(Cc4ccccc4)CC3)c(C)o2)cc1`, 1.7% (inactive).
Under `CCN1CCN(c2c(Cl)cccc2NC(=O)c2ccc(Br)o2)CC1` stands 6.59% (inactive); under `CC(=O)c1cccc(-c2cnc3c(NC=O)cc(-c4ccc(N5CCN(C)CC5)cc4)cn23)c1`, -9.51% (inactive); under `Cc1cc(-c2nnc(CCC(=O)NC(c3ccccc3)c3ccccc3)o2)no1`, -0.114% (inactive).
In the case of `CC(C)(C)n1nnc(CCc2nnn(C(C)(C)C)n2)n1` it was 2.72% (inactive); in that of `COc1ccccc1C1CCN(C(=S)Nc2ccc(Br)cc2)CC1`, -1.18% (inactive); in that of `CCCC1NC(=S)NC(C)=C1C(C)=O` (configuration not stated), 5.05% (inactive).
Turning to `CCC1=C(OC(=O)N(CC)CC)N2C(=O)OC(=NCC3CC3)[C@]2(C)[C@H]2C1=CC[C@H]1C(=O)N(CC(=O)OC)C(=O)[C@H]12`, the GFP/RFP ratio change was -1.64% (inactive).
In the case of `COC(=O)C(NS(=O)(=O)c1ccc(F)cc1)c1ccccc1` (configuration not stated) it was 0.566% (inactive); in that of `O=C(COC(=O)COc1ccccc1F)Nc1cccc(S(=O)(=O)N2CCCCC2)c1`, 4.15% (inactive); in that of `C=CCn1nc(C(=O)OCC)cc1-c1sc(NC(=O)c2ccccc2)nc1C`, -9.54% (inactive).
Take `CC1(C)CN(Cc2cccnc2)C(=O)[C@H]1CC(=O)Nc1ccc(Br)cc1`: the GFP/RFP ratio change is -0.506% (inactive).
Under `COc1ccc(C(C)C)cc1-c1ccc2nncn2c1` stands 3.27% (inactive); under `C/C=N/N(c1ccccc1)c1ccccc1`, -0.385% (inactive).
With `CC1(C)CC(=O)C(C2=NC(C)(C)Cc3ccccc32)=C(O)C1`, the GFP/RFP ratio change was -1.97% (inactive).
In the case of `O=C1CCCC(O)=C1N=Nc1ccc(S(=O)(=O)N2CCOCC2)cc1` it was 48.9% (active); in that of `O=Cc1c(NCCc2cccc(F)c2)c2ccccc2[nH]c1=O`, -3.4% (inactive); in that of `Cc1ccc2c(c1)N(S(=O)(=O)c1cc(-c3cc(C)no3)ccc1C)CCO2`, 0.714% (inactive).
Under `COc1ccc(C(=O)COC(=O)c2c(C)noc2C)cc1Cl` stands 0.327% (inactive); under `O=c1[nH]c2ccccc2n2c(-c3ccccc3)nnc12`, 2.93% (inactive); under `CC(C)C(NC(=O)c1cccc(S(=O)(=O)N2CCOCC2)c1)C(=O)NCCc1ccccn1` (configuration not stated), -6.01% (inactive).
Under `NS(=O)(=O)c1ccc(CCNC(=O)CCCn2c(SCC(=O)N3CCCC3)nc3ccsc3c2=O)cc1` stands -1.21% (inactive).
On to `CN(C)S(=O)(=O)c1cccc(NC(=O)COc2ccc3ccccc3c2)c1`, for which the GFP/RFP ratio change is 3.9% (inactive).
In the case of `CC(C)CC(O)C1CCN(C(=O)CCc2nnc(-c3ccc4c(c3)OCO4)o2)CC1` (configuration not stated) it was 1.69% (inactive); in that of `CC(=O)c1nn(-c2ccc(C)cc2)cc1C(=O)c1cccc(Br)c1`, 0.8% (inactive); in that of `COc1ccc(C(=O)CN2C(=O)NC(C)(c3ccc(C)cc3)C2=O)cc1OC` (configuration not stated), 5.51% (inactive).
In the case of `CCn1c(SCC(=O)NC2CC2)nnc1-c1ccncc1` it was 1.37% (inactive); in that of `O=C(c1cc2c(s1)CCC2)N1CCN(c2ccccc2)CC1`, -1.39% (inactive); in that of `CC1(C(=O)NCc2ccc3c(c2)OCO3)CCN1CCc1ccccc1` (configuration not stated), 2.41% (inactive).
Under `O=C(CSc1ccc(C(F)(F)F)cc1[N+](=O)[O-])NCCOc1ccccc1` stands -0.0162% (inactive); under `COc1c(O)cccc1-c1nnn(CCC(=O)OCC(=O)c2ccccc2)n1`, 4.76% (inactive).
Turning to `NS(=O)(=O)c1ccc(N2C(=O)C3C4CC(C(Br)C4Br)C3C2=O)cc1` (configuration not stated), the GFP/RFP ratio change is -0.391% (inactive).
Under `CN(CC(=O)Nc1ccccc1F)CC(=O)Nc1ccccc1Br` stands 7.11% (inactive); under `CCOC(=O)c1cc(-c2sc(NC(=O)c3ccccc3)nc2C)n(Cc2ccccc2)n1`, -13.8% (inactive); under `CCc1ccnc(NS(=O)(=O)c2ccc3c(c2)OCCO3)c1`, 3.33% (inactive).
Under `CC(C)CC(=O)N1CCN(Cc2cccc(Cl)c2)CC1` stands -0.171% (inactive); under `COc1ccc(C)cc1NC(=O)CCCN1C(=O)NC(C)(C)C1=O`, -3.61% (inactive); under `CCc1cc(-c2nnn(CCC3COCCO3)c2CC)ccc1-c1cn(Cc2ccc3ccccc3c2)nn1` (configuration not stated), 2.05% (inactive).
In the case of `CCCc1c(C(=O)N/N=C(\C)CCc2ccc(OC)cc2)nnn1-c1nonc1N` it was 0.35% (inactive); in that of `O=S1(=O)CC(N2CCN(CCO)CC2)CN1C1CCCC1` (configuration not stated), -0.753% (inactive).
`CCc1nonc1NC(=O)c1oc2ccc(Cl)cc2c1C`: the GFP/RFP ratio change was 3.45% (inactive).
Under `COc1ccc(NC2CCCN(C(=O)c3ccccc3-c3ncc[nH]3)C2)cc1` (configuration not stated) stands 3.89% (inactive); under `Cc1ccc(S(=O)(=O)N2CC(C)N(S(C)(=O)=O)C2)cc1` (configuration not stated), 0.163% (inactive).
Under `Cc1noc(COc2ccccc2OCc2onc(C)c2Cl)c1Cl` stands -3.96% (inactive).
